Test results: ChEMBL document CHEMBL1671716, “Antimicrobial susceptibility patterns for recent clinical isolates of anaerobic bacteria in South Korea” (2010)
Values after ≈ are worked out from the molar mass of the structure shown.

What follows are molecules tested on Bacteroides caccae (assay: Antimicrobial activity against Bacteroides caccae after 48 hrs by agar dilution method).
Format: functional
Outline: (§1)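 MICs on clinical anaerobe isolates by the CLSI agar dilution method. Inoculum of 10^5 CFU applied with a Steers replicator. Plates incubated 48 h at 37°C in an anaerobic chamber.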

| SMILES | MIC50 | MIC90 |
| --- | --- | --- |
| C[C@@H](O)[C@H]1C(=O)N2C(C(=O)O)=C(SCCNC=N)C[C@H]12 [IMIPENEM ANHYDROUS] | 0.5 µg/mL (≈ 1.67 µM) | 4 µg/mL (≈ 13.4 µM) |

The molecules below were run on Parabacteroides distasonis (assay: Antimicrobial activity against Bacteroides distasonis after 48 hrs by agar dilution method).
Format: functional
Outline: as §1

| SMILES | MIC50 | MIC90 |
| --- | --- | --- |
| C[C@@H](O)[C@H]1C(=O)N2C(C(=O)O)=C(SCCNC=N)C[C@H]12 [IMIPENEM ANHYDROUS] | 0.5 µg/mL (≈ 1.67 µM) | 4 µg/mL (≈ 13.4 µM) |

These molecules were tested on Phocaeicola vulgatus (assay: Antimicrobial activity against Bacteroides vulgatus after 48 hrs by agar dilution method).
Format: functional
Outline: as §1

| SMILES | MIC50 | MIC90 |
| --- | --- | --- |
| C[C@@H](O)[C@H]1C(=O)N2C(C(=O)O)=C(SCCNC=N)C[C@H]12 [IMIPENEM ANHYDROUS] | 0.5 µg/mL (≈ 1.67 µM) | 4 µg/mL (≈ 13.4 µM) |

What follows are molecules tested on Bacteroides ovatus (assay: Antimicrobial activity against Bacteroides ovatus after 48 hrs by agar dilution method).
Format: functional
Outline: as §1

| SMILES | MIC50 | MIC90 |
| --- | --- | --- |
| C[C@@H](O)[C@H]1C(=O)N2C(C(=O)O)=C(SCCNC=N)C[C@H]12 [IMIPENEM ANHYDROUS] | 0.5 µg/mL (≈ 1.67 µM) | 4 µg/mL (≈ 13.4 µM) |

The molecules below were run on Bacteroides fragilis (assay: Antimicrobial activity against Bacteroides fragilis assessed as percent resistant isolates after 48 hrs by agar dilution method).
Format: functional
Outline: (§2)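 CLSI agar dilution on recent Korean clinical anaerobe isolates. Inoculum 10^5 CFU per spot by replicator. Plates incubated in an anaerobic chamber at 37°C for 48 h. For piperacillin plus tazobactam, tazobactam was held constant at 4 μg/ml. Resistance and susceptibility rates derived from MICs.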

| SMILES | Activity |
| --- | --- |
| C[C@@H](O)[C@H]1C(=O)N2C(C(=O)O)=C(SCCNC=N)C[C@H]12 [IMIPENEM ANHYDROUS] | 2% |

The molecules below were run on Bacteroides thetaiotaomicron (assay: Antimicrobial activity against Bacteroides thetaiotaomicron assessed as percent susceptible isolates after 48 hrs by agar dilution method).
Format: functional

| SMILES | Activity |
| --- | --- |
| C[C@@H](O)[C@H]1C(=O)N2C(C(=O)O)=C(SCCNC=N)C[C@H]12 [IMIPENEM ANHYDROUS] | 95% |

What follows are molecules tested on Bacteroides caccae (assay: Antimicrobial activity against Bacteroides caccae assessed as percent susceptible isolates after 48 hrs by agar dilution method).
Format: functional

| SMILES | Activity |
| --- | --- |
| C[C@@H](O)[C@H]1C(=O)N2C(C(=O)O)=C(SCCNC=N)C[C@H]12 [IMIPENEM ANHYDROUS] | 95% |

The molecules below were run on Phocaeicola vulgatus (assay: Antimicrobial activity against Bacteroides vulgatus assessed as percent susceptible isolates after 48 hrs by agar dilution method).
Format: functional

| SMILES | Activity |
| --- | --- |
| C[C@@H](O)[C@H]1C(=O)N2C(C(=O)O)=C(SCCNC=N)C[C@H]12 [IMIPENEM ANHYDROUS] | 95% |

These molecules were tested on Prevotella intermedia (assay: Antimicrobial activity against Prevotella intermedia after 48 hrs by agar dilution method).
Format: functional
Outline: (§3)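 CLSI agar dilution (M11-A7); inoculum 10^5 CFU applied by replicator; plates incubated anaerobically 48 h at 37°C. For piperacillin-tazobactam, tazobactam held constant at 4 μg/ml.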

| SMILES | MIC | MIC50 | MIC90 |
| --- | --- | --- | --- |
| C[C@@H](O)[C@H]1C(=O)N2C(C(=O)O)=C(SCCNC=N)C[C@H]12 [IMIPENEM ANHYDROUS] | 0.02 µg/mL (≈ 0.0668 µM) | 0.03 µg/mL (≈ 0.1 µM) | 0.06 µg/mL (≈ 0.2 µM) |

These molecules were tested on Prevotella bivia (assay: Antimicrobial activity against Prevotella bivia after 48 hrs by agar dilution method).
Format: functional
Outline: as §3

| SMILES | MIC50 | MIC90 |
| --- | --- | --- |
| C[C@@H](O)[C@H]1C(=O)N2C(C(=O)O)=C(SCCNC=N)C[C@H]12 [IMIPENEM ANHYDROUS] | 0.06 µg/mL (≈ 0.2 µM) | 0.5 µg/mL (≈ 1.67 µM) |

Each molecule was assayed on Prevotella intermedia (assay: Antimicrobial activity against Prevotella intermedia assessed as percent susceptible isolates after 48 hrs by agar dilution method).
Format: functional
Outline: as §3

| SMILES | Activity |
| --- | --- |
| C[C@@H](O)[C@H]1C(=O)N2C(C(=O)O)=C(SCCNC=N)C[C@H]12 [IMIPENEM ANHYDROUS] | 100% |

What follows are molecules tested on Prevotella bivia (assay: Antimicrobial activity against Prevotella bivia assessed as percent susceptible isolates after 48 hrs by agar dilution method).
Format: functional
Outline: as §3

| SMILES | Activity |
| --- | --- |
| C[C@@H](O)[C@H]1C(=O)N2C(C(=O)O)=C(SCCNC=N)C[C@H]12 [IMIPENEM ANHYDROUS] | 100% |

The molecules below were run on Prevotella buccae (assay: Antimicrobial activity against Prevotella buccae assessed as percent susceptible isolates after 48 hrs by agar dilution method).
Format: functional, Segatella buccae
Outline: as §3

| SMILES | Activity |
| --- | --- |
| C[C@@H](O)[C@H]1C(=O)N2C(C(=O)O)=C(SCCNC=N)C[C@H]12 [IMIPENEM ANHYDROUS] | 100% |

Each molecule was assayed on Hoylesella oralis (assay: Antimicrobial activity against Prevotella oralis assessed as percent resistant isolates after 48 hrs by agar dilution method).
Format: functional
Outline: as §2

| SMILES | Activity |
| --- | --- |
| C[C@@H](O)[C@H]1C(=O)N2C(C(=O)O)=C(SCCNC=N)C[C@H]12 [IMIPENEM ANHYDROUS] | 0% |

These molecules were tested on Fusobacterium mortiferum (assay: Antimicrobial activity against Fusobacterium mortiferum after 48 hrs by agar dilution method).
Format: functional
Outline: as §3

| SMILES | MIC |
| --- | --- |
| C[C@@H](O)[C@H]1C(=O)N2C(C(=O)O)=C(SCCNC=N)C[C@H]12 [IMIPENEM ANHYDROUS] | 0.02 µg/mL (≈ 0.0668 µM) |

These molecules were tested on Parvimonas micra (assay: Antimicrobial activity against Peptostreptococcus micros assessed as percent susceptible isolates after 48 hrs by agar dilution method).
Format: functional
Outline: as §2

| SMILES | Activity |
| --- | --- |
| C[C@@H](O)[C@H]1C(=O)N2C(C(=O)O)=C(SCCNC=N)C[C@H]12 [IMIPENEM ANHYDROUS] | 0% |

These molecules were tested on Peptoniphilus asaccharolyticus (assay: Antimicrobial activity against Peptoniphilus asaccharolyticus after 48 hrs by agar dilution method).
Format: functional
Outline: as §3

| SMILES | MIC50 | MIC90 |
| --- | --- | --- |
| C[C@@H](O)[C@H]1C(=O)N2C(C(=O)O)=C(SCCNC=N)C[C@H]12 [IMIPENEM ANHYDROUS] | ≤ 0.008 µg/mL | 0.03 µg/mL (≈ 0.1 µM) |

What follows are molecules tested on Finegoldia magna (assay: Antimicrobial activity against Finegoldia magna after 48 hrs by agar dilution method).
Format: functional
Outline: as §3

| SMILES | MIC50 | MIC90 |
| --- | --- | --- |
| C[C@@H](O)[C@H]1C(=O)N2C(C(=O)O)=C(SCCNC=N)C[C@H]12 [IMIPENEM ANHYDROUS] | 0.06 µg/mL (≈ 0.2 µM) | 0.125 µg/mL (≈ 0.418 µM) |

What follows are molecules tested on Clostridium perfringens (assay: Antimicrobial activity against Clostridium perfringens after 48 hrs by agar dilution method).
Format: functional

| SMILES | MIC50 | MIC90 |
| --- | --- | --- |
| C[C@@H](O)[C@H]1C(=O)N2C(C(=O)O)=C(SCCNC=N)C[C@H]12 [IMIPENEM ANHYDROUS] | 0.125 µg/mL (≈ 0.418 µM) | 0.125 µg/mL (≈ 0.418 µM) |

These molecules were tested on Clostridium perfringens (assay: Antimicrobial activity against Clostridium perfringens assessed as percent susceptible isolates after 48 hrs by agar dilution method).
Format: functional

| SMILES | Activity |
| --- | --- |
| C[C@@H](O)[C@H]1C(=O)N2C(C(=O)O)=C(SCCNC=N)C[C@H]12 [IMIPENEM ANHYDROUS] | 100% |

What follows are molecules tested on Clostridioides difficile (assay: Antimicrobial activity against Clostridium difficile after 48 hrs by agar dilution method).
Format: functional

| SMILES | MIC50 | MIC90 |
| --- | --- | --- |
| C[C@@H](O)[C@H]1C(=O)N2C(C(=O)O)=C(SCCNC=N)C[C@H]12 [IMIPENEM ANHYDROUS] | 4 µg/mL (≈ 13.4 µM) | 8 µg/mL (≈ 26.7 µM) |

Each molecule was assayed on Actinomyces israelii (assay: Antimicrobial activity against Actinomyces israelii after 48 hrs by agar dilution method).
Format: functional
Outline: as §1

| SMILES | MIC50 | MIC90 |
| --- | --- | --- |
| C[C@@H](O)[C@H]1C(=O)N2C(C(=O)O)=C(SCCNC=N)C[C@H]12 [IMIPENEM ANHYDROUS] | 0.06 µg/mL (≈ 0.2 µM) | 0.5 µg/mL (≈ 1.67 µM) |

These molecules were tested on Schaalia meyeri (assay: Antimicrobial activity against Actinomyces meyeri after 48 hrs by agar dilution method).
Format: functional
Outline: as §1

| SMILES | MIC50 | MIC90 |
| --- | --- | --- |
| C[C@@H](O)[C@H]1C(=O)N2C(C(=O)O)=C(SCCNC=N)C[C@H]12 [IMIPENEM ANHYDROUS] | 0.06 µg/mL (≈ 0.2 µM) | 0.5 µg/mL (≈ 1.67 µM) |

These molecules were tested on Schaalia meyeri (assay: Antimicrobial activity against Actinomyces meyeri assessed as percent resistant isolates after 48 hrs by agar dilution method).
Format: functional
Outline: as §2

| SMILES | Activity |
| --- | --- |
| C[C@@H](O)[C@H]1C(=O)N2C(C(=O)O)=C(SCCNC=N)C[C@H]12 [IMIPENEM ANHYDROUS] | 0% |

Each molecule was assayed on Actinomyces naeslundii (assay: Antimicrobial activity against Actinomyces naeslundii assessed as percent resistant isolates after 48 hrs by agar dilution method).
Format: functional
Outline: as §2

| SMILES | Activity |
| --- | --- |
| C[C@@H](O)[C@H]1C(=O)N2C(C(=O)O)=C(SCCNC=N)C[C@H]12 [IMIPENEM ANHYDROUS] | 0% |

Each molecule was assayed on Bifidobacterium adolescentis (assay: Antimicrobial activity against Bifidobacterium adolescentis after 48 hrs by agar dilution method).
Format: functional
Outline: as §1

| SMILES | MIC50 | MIC90 |
| --- | --- | --- |
| C[C@@H](O)[C@H]1C(=O)N2C(C(=O)O)=C(SCCNC=N)C[C@H]12 [IMIPENEM ANHYDROUS] | 0.06 µg/mL (≈ 0.2 µM) | 0.5 µg/mL (≈ 1.67 µM) |

The molecules below were run on Eggerthella lenta (assay: Antimicrobial activity against Eubacterium lentum assessed as percent susceptible isolates after 48 hrs by agar dilution method).
Format: functional
Outline: as §3

| SMILES | Activity |
| --- | --- |
| C[C@@H](O)[C@H]1C(=O)N2C(C(=O)O)=C(SCCNC=N)C[C@H]12 [IMIPENEM ANHYDROUS] | 100% |

What follows are molecules tested on Eggerthella lenta (assay: Antimicrobial activity against Eubacterium lentum assessed as percent resistant isolates after 48 hrs by agar dilution method).
Format: functional
Outline: as §2

| SMILES | Activity |
| --- | --- |
| C[C@@H](O)[C@H]1C(=O)N2C(C(=O)O)=C(SCCNC=N)C[C@H]12 [IMIPENEM ANHYDROUS] | 0% |

The molecules below were run on Eubacterium sp. (assay: Antimicrobial activity against Eubacterium sp. after 48 hrs by agar dilution method).
Format: functional
Outline: as §3

| SMILES | MIC50 | MIC90 |
| --- | --- | --- |
| C[C@@H](O)[C@H]1C(=O)N2C(C(=O)O)=C(SCCNC=N)C[C@H]12 [IMIPENEM ANHYDROUS] | 0.06 µg/mL (≈ 0.2 µM) | 0.5 µg/mL (≈ 1.67 µM) |
